Source: ChEMBL document CHEMBL1132593, “Structure-activity relationships of pyrazole derivatives as cannabinoid receptor antagonists” (J Med Chem, 1999)

Experiments:
Cannabinoid receptor 2 = Cannabinoid receptor 2 (Mus musculus, UniProt P47936); assay: Binding affinity against Cannabinoid receptor 2 in mouse spleen; assay type: tissue-based
Summary of the method: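 Membranes from frozen mouse spleen (CB2), about 50 μg, prepared in silanized tubes. Incubated 1 h at 30 °C in TME with 0.1% fatty-acid-free BSA, 0.8 nM [3H]2 and varying ligand concentrations. Filtration, four ice-cold washes with buffer containing 0.5% BSA, then scintillation counting. Nonspecific binding defined with 100 nM 2. Three independent experiments in duplicate, normalized to specific binding; 95% confidence limits.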

Cannabinoid receptor 1 = Cannabinoid receptor 1 (Rattus norvegicus, UniProt P20272); assay: Binding affinity against Cannabinoid receptor 1 in rat forebrain
Cannabinoid receptor 1, sequence (P20272 whole entry): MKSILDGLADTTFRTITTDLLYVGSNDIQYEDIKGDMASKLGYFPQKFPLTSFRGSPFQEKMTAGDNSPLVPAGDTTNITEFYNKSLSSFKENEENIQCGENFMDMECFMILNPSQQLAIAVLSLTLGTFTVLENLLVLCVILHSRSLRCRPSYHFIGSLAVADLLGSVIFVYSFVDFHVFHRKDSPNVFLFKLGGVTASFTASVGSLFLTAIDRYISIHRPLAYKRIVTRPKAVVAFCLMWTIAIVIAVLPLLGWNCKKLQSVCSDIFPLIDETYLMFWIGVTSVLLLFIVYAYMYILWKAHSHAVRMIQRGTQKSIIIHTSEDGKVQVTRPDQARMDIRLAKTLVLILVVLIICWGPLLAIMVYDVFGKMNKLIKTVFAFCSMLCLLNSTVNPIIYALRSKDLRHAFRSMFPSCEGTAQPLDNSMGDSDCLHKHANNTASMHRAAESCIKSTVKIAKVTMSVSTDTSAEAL

Cavia porcellus [1] = organism: Cavia porcellus; assay: Dissociation constant [1000(nM)] in myenteric plexus-longitudinal muscle of guinea pig small intestine using the cannabinoid receptor agonist.; assay type: functional, organism-based
Summary of the method: (§1)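 Guinea pig small intestine myenteric plexus-longitudinal muscle. Antagonist tested at the stated concentration against WIN55,212-2 inhibition of electrically evoked contractions. Drugs mixed with two parts Tween 80 by weight and dispersed in saline; Tween 80 served as the reference. Dose ratio from a symmetrical (2+2) dose parallel line assay on the steepest part of the curve. Kd = B/(x−1).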

Mus musculus [2] = organism: Mus musculus; assay: Dissociation constant [316(nM)] in mouse isolated vas deferens using the cannabinoid receptor agonist.; assay type: functional, organism-based
Summary of the method: (§2)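 Mouse isolated vas deferens. Antagonist tested at the stated concentration against WIN55,212-2 inhibition of electrically evoked contractions. Drugs dispersed in saline with two parts Tween 80 by weight, with Tween 80 as the reference. Dose ratio (95% confidence limits) from a symmetrical 2+2 dose parallel line assay. Kd from (x−1) = B/Kd.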

[3] = target: T1, Cannabinoid receptor (Homo sapiens) (UniProt P34972+P21554); assay: Ratio of the binding affinities against rat CB1 to that of mouse CB2; activity value is 1:85; assay type: protein assay
T1 sequence (P21554 whole entry, looked up): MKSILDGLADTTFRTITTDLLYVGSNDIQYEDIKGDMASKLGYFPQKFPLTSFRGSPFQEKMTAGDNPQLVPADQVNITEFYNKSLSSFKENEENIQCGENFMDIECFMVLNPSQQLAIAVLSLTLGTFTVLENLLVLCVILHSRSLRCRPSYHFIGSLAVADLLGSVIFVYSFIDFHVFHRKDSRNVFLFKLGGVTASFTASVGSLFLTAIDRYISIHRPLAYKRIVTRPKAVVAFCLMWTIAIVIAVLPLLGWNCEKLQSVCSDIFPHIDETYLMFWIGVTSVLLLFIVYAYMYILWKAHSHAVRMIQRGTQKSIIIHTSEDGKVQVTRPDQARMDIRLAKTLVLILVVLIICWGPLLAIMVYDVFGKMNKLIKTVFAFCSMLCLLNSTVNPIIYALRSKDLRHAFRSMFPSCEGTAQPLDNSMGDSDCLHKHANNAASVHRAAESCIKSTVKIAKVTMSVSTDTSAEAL
T1 sequence (P34972 whole entry, looked up): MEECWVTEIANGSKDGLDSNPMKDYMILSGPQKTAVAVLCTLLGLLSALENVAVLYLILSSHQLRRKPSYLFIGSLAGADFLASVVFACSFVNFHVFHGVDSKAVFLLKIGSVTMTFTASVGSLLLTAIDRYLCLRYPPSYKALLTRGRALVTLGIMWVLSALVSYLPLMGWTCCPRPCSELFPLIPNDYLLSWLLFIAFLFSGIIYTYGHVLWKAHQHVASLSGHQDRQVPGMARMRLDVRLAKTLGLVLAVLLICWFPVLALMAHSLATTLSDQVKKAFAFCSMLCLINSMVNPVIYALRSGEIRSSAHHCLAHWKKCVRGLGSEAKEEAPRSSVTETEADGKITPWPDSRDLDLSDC

Cavia porcellus [4] = organism: Cavia porcellus; assay: Dissociation constant [100(nM)] in myenteric plexus-longitudinal muscle of guinea pig small intestine using the cannabinoid receptor agonist.; assay type: functional, organism-based; summary of the method: as §1
Mus musculus [5] = organism: Mus musculus; assay: Dissociation constant [31.6(nM)] in mouse isolated vas deferens using the cannabinoid receptor agonist.; assay type: functional, organism-based; summary of the method: as §2
[6] = test system: Cannabinoid receptor CB1 (Rattus norvegicus) and CB2 (Mus musculus); assay: Ratio of the binding affinities against rat CB1 to that of mouse CB2; activity value is 1:2.7
Mus musculus [7] = organism: Mus musculus; assay: Dissociation constant [1000(nM)] in mouse isolated vas deferens using the cannabinoid receptor agonist.; assay type: functional, organism-based; summary of the method: as §2
[8] = test system: Cannabinoid receptor CB1 (Rattus norvegicus) and CB2 (Mus musculus); assay: Ratio of the binding affinities against rat CB1 to that of mouse CB2; activity value is 1:37
[9] = target: T1, Cannabinoid receptor (Homo sapiens); assay: Ratio of the binding affinities against rat CB1 to that of mouse CB2; activity value is 1:17; assay type: protein assay
[10] = target: T1, Cannabinoid receptor (Homo sapiens); assay: Ratio of the binding affinities against rat CB1 to that of mouse CB2; activity value is 1:7.2; assay type: protein assay

Cannabinoid receptor 2, sequence (P47936 whole entry): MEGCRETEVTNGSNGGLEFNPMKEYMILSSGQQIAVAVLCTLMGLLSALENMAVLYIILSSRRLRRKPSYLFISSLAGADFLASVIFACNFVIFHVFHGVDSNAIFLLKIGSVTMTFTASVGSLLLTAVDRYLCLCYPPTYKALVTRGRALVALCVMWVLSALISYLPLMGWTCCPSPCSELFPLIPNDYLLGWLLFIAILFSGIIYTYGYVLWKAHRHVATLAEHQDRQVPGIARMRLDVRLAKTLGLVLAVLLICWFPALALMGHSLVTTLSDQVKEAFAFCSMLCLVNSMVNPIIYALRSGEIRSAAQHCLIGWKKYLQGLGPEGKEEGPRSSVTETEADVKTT

SMILES	Ki (Cannabinoid receptor 2) [nM]	Ki (Cannabinoid receptor 1) [nM]	Kd (Cavia porcellus [1]) [nM]	also measured
CCc1c(C)c(C(=O)NN2CCCCC2)nn1-c1ccc(Cl)cc1Cl	744	183	–	–
Cc1c(C(=O)NN2CCCCCC2)nn(-c2ccc(Cl)cc2Cl)c1-c1ccc(Br)cc1	215	7.85	0.38	Kd (Mus musculus [2]): 6.8 nM; Ratio [3]: 28
Cc1c(C(=O)NN2CCCCC2)nn(-c2ccc(Cl)cc2)c1-c1ccc(Cl)cc1	836	–	–	–
Cc1c(C(=O)NN2CCCCC2)nn(-c2ccc(Cl)cc2Cl)c1-c1ccc([N+](=O)[O-])cc1	252	57.5	2.9	Kd (Mus musculus [2]): 5.31 nM
Cc1c(C(=O)NN2CCCCC2)nn(-c2ccc(Cl)cc2Cl)c1-c1ccc(Cl)cc1 [RIMONABANT]	–	–	–	Kd (Cavia porcellus [4]): 0.25 nM; Kd (Mus musculus [5]): 1.98 nM
Cc1c(C(=O)NN2CCCCC2)nn(-c2ccc(Cl)cc2Cl)c1-c1ccccc1	217	–	7	Kd (Mus musculus [2]): 28 nM
Cc1c(C(=O)NN2CCCCC2)nn(-c2ccc(Cl)cc2Cl)c1-c1ccccc1[N+](=O)[O-]	691	255	5.96	Kd (Mus musculus [2]): 25.4 nM; Ratio [6]: 2.7
Cc1c(C(=O)N2CCN(C)CC2)nn(-c2ccc(Cl)cc2Cl)c1-c1ccc(Br)cc1	2340	326	12.3	Kd (Mus musculus [7]): 325 nM
Cc1c(C(=O)NN2CCCCC2)nn(-c2ccc(Cl)cc2Cl)c1-c1ccccc1I	577	53.8	5.87	Kd (Mus musculus [5]): 7.83 nM
Cc1c(C(=O)NN2CCCCC2)nn(-c2ccc(Cl)cc2Cl)c1-c1ccc(N)cc1	958	81.5	–	Kd (Cavia porcellus [4]): 2.63 nM; Kd (Mus musculus [2]): 42.6 nM
Cc1c(C(=O)NN2CCCCC2)nn(-c2ccc(Cl)cc2Cl)c1-c1ccccc1N	931	346	–	Kd (Cavia porcellus [4]): 11.2 nM; Kd (Mus musculus [7]): 118 nM; Ratio [6]: 2.7
Cc1c(C(=O)N(C)C2CCCCC2)nn(-c2ccc(Cl)cc2Cl)c1-c1ccc(Br)cc1	1260	76.7	–	–
Cc1c(C(=O)N2CCCCC2)nn(-c2ccc(Cl)cc2Cl)c1-c1ccc(Br)cc1	4580	125	4.72	Kd (Mus musculus [7]): 172 nM; Ratio [8]: 37
Cc1c(C(=O)Nc2ccccc2)nn(-c2ccc(Cl)cc2Cl)c1-c1ccc(Br)cc1	6750	31.1	–	Ratio [9]: 217
Cc1c(C(=O)NCCO)nn(-c2ccc(Cl)cc2Cl)c1-c1ccc(Br)cc1	19000	1120	–	–
Cc1c(C(=O)NN2CCCCC2)nn(-c2ccc(Cl)cc2Cl)c1-c1ccc(I)cc1	–	–	–	Kd (Cavia porcellus [4]): 0.22 nM; Kd (Mus musculus [5]): 0.5 nM
Cc1c(C(=O)NC2CCCCC2)nn(-c2ccc(Cl)cc2Cl)c1-c1ccc(Br)cc1	1010	11.7	–	Ratio [10]: 87
Cc1c(C(=O)NN2CCOCC2)nn(-c2ccc(Cl)cc2Cl)c1-c1ccc(Br)cc1	2450	53.9	–	–
Cc1c(C(=O)NN2CCCCC2)nn(-c2ccc(Cl)cc2Cl)c1-c1ccc(Br)cc1	1430	16.8	–	Kd (Cavia porcellus [4]): 0.32 nM; Kd (Mus musculus [5]): 2.64 nM; Ratio [3]: 85
